According to ChEMBL document CHEMBL1275443, “Functional diversity among metallo-beta-lactamases: characterization of the CAR-1 enzyme of Erwinia carotovora” (2008):

Test system: Pectobacterium atrosepticum
Assay: Activity of Erwinia carotovora subsp. atroseptica DSM 30184 beta-lactamase CAR-1
Outline: (§1)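 Recombinant CAR-1, expressed in E. coli BL21(DE3)/pET9-CAR-1 and purified by DEAE-Sepharose then Mono Q chromatography in Zn-containing buffers. Enzyme was diluted in HZN buffer (50 mM HEPES-NaOH pH 7.5, 50 µM ZnSO4) with 20 µg/ml BSA and used at 1.9–3,800 nM.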

For `CC(=O)OCC1=C(C(=O)O)N2C(=O)[C@@H](NC(=O)Cc3cccs3)[C@H]2SC1`, which Km is on record?
The Km was 200 µM.

What about the kcat of the same compound?
Its kcat is 240 s⁻¹.

How did the Km turn out when `CC1(C)S[C@@H]2[C@H](NC(=O)[C@H](C(=O)O)c3ccsc3)C(=O)N2[C@H]1C(=O)O` was run?
The Km was 640 µM.

What about the kcat of the same compound?
The kcat was 9 s⁻¹.

What does the source list for `CC1(C)S[C@@H]2[C@H](NC(=O)[C@H](N)c3ccccc3)C(=O)N2[C@H]1C(=O)O`?
Km: 1600 µM; kcat: 5 s⁻¹

For `CO/N=C(\C(=O)N[C@@H]1C(=O)N2C(C(=O)O)=C(CSc3nc(=O)c(O)nn3C)CS[C@H]12)c1csc(N)n1`, which Km is on record?
Its Km is 130 µM.

And the kcat?
Its kcat is 13 s⁻¹.

What does the source list for `CO/N=C(\C(=O)N[C@@H]1C(=O)N2C(C(=O)O)=C(COC(N)=O)CS[C@H]12)c1ccco1`?
Km: 110 µM; kcat: 400 s⁻¹

Which results are given for `C[C@@H](O)[C@H]1C(=O)N2C(C(=O)O)=C([C@H]3CCCO3)S[C@H]12`?
Km: 120 µM; kcat: 5 s⁻¹

Which results are given for `CC1(C)S[C@@H]2[C@H](NC(=O)Cc3ccccc3)C(=O)N2[C@H]1C(=O)O`?
Km: 200 µM; kcat: 2 s⁻¹

How did the Km turn out when `CC(C)(O/N=C(\C(=O)N[C@@H]1C(=O)N2C(C(=O)[O-])=C(C[n+]3ccccc3)CS[C@H]12)c1csc(N)n1)C(=O)O` was run?
The Km was over 561 µM.

What about the kcat of the same compound?
Its kcat is over 160 s⁻¹.

How did the Km turn out when `CO/N=C(\C(=O)N[C@@H]1C(=O)N2C(C(=O)O)=C(COC(C)=O)CS[C@H]12)c1csc(N)n1` was run?
The Km was 160 µM.

What about the kcat of the same compound?
The kcat was 250 s⁻¹.

`CCN1CCN(C(=O)N[C@@H](C(=O)N[C@@H]2C(=O)N3[C@@H]2SC(C)(C)[C@@H]3C(=O)O)c2ccccc2)C(=O)C1=O` was tested. Which Km did it give?
Its Km is 340 µM.

What about the kcat of the same compound?
Its kcat is 9 s⁻¹.

For `CO[C@@]1(NC(=O)Cc2cccs2)C(=O)N2C(C(=O)O)=C(COC(N)=O)CS[C@@H]21`, which Km is on record?
Its Km is over 1570 µM.

And the kcat?
The kcat was over 7 s⁻¹.

Test system: Pectobacterium atrosepticum
Assay: Ratio of Kcat to Km for Erwinia carotovora subsp. atroseptica DSM 30184 beta-Lactamase CAR-1
Outline: as §1

How did the kcat/Km turn out when `CC(=O)OCC1=C(C(=O)O)N2C(=O)[C@@H](NC(=O)Cc3cccs3)[C@H]2SC1` was run?
The kcat/Km was 1.2 ×10⁶ /M/s.

How did the kcat/Km turn out when `CC1(C)S[C@@H]2[C@H](NC(=O)[C@H](C(=O)O)c3ccsc3)C(=O)N2[C@H]1C(=O)O` was run?
Its kcat/Km is 1.3 ×10⁴ /M/s.

How did the kcat/Km turn out when `CC1(C)S[C@@H]2[C@H](NC(=O)[C@H](N)c3ccccc3)C(=O)N2[C@H]1C(=O)O` was run?
The kcat/Km was 3.2 ×10³ /M/s.

With `CO/N=C(\C(=O)N[C@@H]1C(=O)N2C(C(=O)O)=C(CSc3nc(=O)c(O)nn3C)CS[C@H]12)c1csc(N)n1` as the compound, how does the kcat/Km read?
Its kcat/Km is 9.9 ×10⁴ /M/s.

With `CO/N=C(\C(=O)N[C@@H]1C(=O)N2C(C(=O)O)=C(COC(N)=O)CS[C@H]12)c1ccco1` as the compound, how does the kcat/Km read?
The kcat/Km was 3.6 ×10⁶ /M/s.

How did the kcat/Km turn out when `C[C@@H](O)[C@H]1C(=O)N2C(C(=O)O)=C([C@H]3CCCO3)S[C@H]12` was run?
The kcat/Km was 4.4 ×10⁴ /M/s.

Which kcat/Km does the source give for `CC1(C)S[C@@H]2[C@H](NC(=O)Cc3ccccc3)C(=O)N2[C@H]1C(=O)O` here?
The kcat/Km was 9.2 ×10³ /M/s.

How did the kcat/Km turn out when `CC(C)(O/N=C(\C(=O)N[C@@H]1C(=O)N2C(C(=O)[O-])=C(C[n+]3ccccc3)CS[C@H]12)c1csc(N)n1)C(=O)O` was run?
The kcat/Km was 2.9 ×10⁵ /M/s.

For `CO/N=C(\C(=O)N[C@@H]1C(=O)N2C(C(=O)O)=C(COC(C)=O)CS[C@H]12)c1csc(N)n1`, which kcat/Km is on record?
The kcat/Km was 1.5 ×10⁶ /M/s.

Which kcat/Km does the source give for `CCN1CCN(C(=O)N[C@@H](C(=O)N[C@@H]2C(=O)N3[C@@H]2SC(C)(C)[C@@H]3C(=O)O)c2ccccc2)C(=O)C1=O` here?
The kcat/Km was 2.6 ×10⁴ /M/s.

For `CO[C@@]1(NC(=O)Cc2cccs2)C(=O)N2C(C(=O)O)=C(COC(N)=O)CS[C@@H]21`, which kcat/Km is on record?
Its kcat/Km is 4.7 ×10³ /M/s.

Test system: Bradyrhizobium japonicum
Assay: Ratio of Kcat to Km for Bradyrhizobium japonicum beta-Lactamase BJP-1

Which kcat/Km does the source give for `CC1(C)S[C@@H]2[C@H](NC(=O)[C@H](N)c3ccccc3)C(=O)N2[C@H]1C(=O)O` here?
Its kcat/Km is 1.9 ×10⁴ /M/s.

`CO/N=C(\C(=O)N[C@@H]1C(=O)N2C(C(=O)O)=C(CSc3nc(=O)c(O)nn3C)CS[C@H]12)c1csc(N)n1` was tested. Which kcat/Km did it give?
Its kcat/Km is 9.6 ×10⁴ /M/s.

For `CO/N=C(\C(=O)N[C@@H]1C(=O)N2C(C(=O)[O-])=C(C[N+]3(C)CCCC3)CS[C@H]12)c1csc(N)n1`, which kcat/Km is on record?
The kcat/Km was 2 ×10² /M/s.

Which kcat/Km does the source give for `CO/N=C(\C(=O)N[C@@H]1C(=O)N2C(C(=O)O)=C(COC(N)=O)CS[C@H]12)c1ccco1` here?
Its kcat/Km is 5 ×10⁵ /M/s.

How did the kcat/Km turn out when `C[C@@H](O)[C@H]1C(=O)N2C(C(=O)O)=C([C@H]3CCCO3)S[C@H]12` was run?
The kcat/Km was 6.8 ×10³ /M/s.

How did the kcat/Km turn out when `CC1(C)S[C@@H]2[C@H](NC(=O)Cc3ccccc3)C(=O)N2[C@H]1C(=O)O` was run?
Its kcat/Km is 1.3 ×10⁵ /M/s.

With `C[C@@H](O)[C@H]1C(=O)N2C(C(=O)O)=C(SCCNC=N)C[C@H]12` as the compound, how does the kcat/Km read?
The kcat/Km was 6 ×10⁴ /M/s.

Which kcat/Km does the source give for `CO/N=C(\C(=O)N[C@@H]1C(=O)N2C(C(=O)O)=C(COC(C)=O)CS[C@H]12)c1csc(N)n1` here?
The kcat/Km was 1.4 ×10⁵ /M/s.

Which kcat/Km does the source give for `CCN1CCN(C(=O)N[C@@H](C(=O)N[C@@H]2C(=O)N3[C@@H]2SC(C)(C)[C@@H]3C(=O)O)c2ccccc2)C(=O)C1=O` here?
Its kcat/Km is 6.7 ×10⁴ /M/s.

Which kcat/Km does the source give for `CO[C@@]1(NC(=O)Cc2cccs2)C(=O)N2C(C(=O)O)=C(COC(N)=O)CS[C@@H]21` here?
The kcat/Km was 7.1 ×10⁴ /M/s.
